The list is not random: actives were taken first. Their share in the collection is about 5.5%.
STAT3 activator – increases IL-6 driven STAT3 reporter signal | U3A cells, IL-6 STAT3-luciferase reporter, luminescence; 100% = signal with IL-6 EC80 alone | activation (% of control), % at 5.6 µM | actives 0.91% (n = 190,000);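 active = activation above the screen-wide mean of compound activation plus 3 SD, cut at about 130% in these data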;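 also: 0% = background luminescence of wells with medium and substrate only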
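Material: STAT3-luciferase reporter U3A cells. Controls: IL-6-treated wells, 100% activation. Read-out: % activation versus median of IL-6-stimulated wells. Probe or stimulus: IL-6 stimulus at 33 ng/mL final. Timing: compound 1 h, then IL-6 6 h at 37 °C. Signal: reporter luminescence signal.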
STAT1 inh – STAT1 signaling inhibition; NIH 3T3 STAT1-luciferase reporter, IFN-gamma, luminescence; inhibition, % at 5.5 µM; actives 0.35% (n = 200,000);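 active = inhibition above a set limit, the mean inhibition across all tested compounds plus 3 SD, cut at about 34% in these data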;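 also: 0% = IFN-gamma with DMSO and 100% = IFN-gamma with 300 µM nifuroxazide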
HSV replic up – HSV replication enhancement. AID 1956. actives 0.005% (n = 220,000). HSV replication augmentation in cells, fold increase. maximum fold increase; in the data active = maximum fold increase above about 1.5; tested in PC3 cells
Cl transport mod – modulators of human KCC2 chloride dependent transport; Q9H2X9; KCC2 cells, thallium flux FluoZin-2 fluorescence; B-score of Tl+ flux slope (higher = more flux/activation; lower = inhibition) at 10 µM; actives 2.2% (n = 190,000); AID 1456;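 active = thallium flux slope and its plate-corrected score both differing from the plate sample mean at a set confidence after two filtering rounds, in either direction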;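 also: slope of fluorescence scaled to starting intensity during 10 to 20 s after thallium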
Target sequence (Q9H2X9 whole entry, looked up): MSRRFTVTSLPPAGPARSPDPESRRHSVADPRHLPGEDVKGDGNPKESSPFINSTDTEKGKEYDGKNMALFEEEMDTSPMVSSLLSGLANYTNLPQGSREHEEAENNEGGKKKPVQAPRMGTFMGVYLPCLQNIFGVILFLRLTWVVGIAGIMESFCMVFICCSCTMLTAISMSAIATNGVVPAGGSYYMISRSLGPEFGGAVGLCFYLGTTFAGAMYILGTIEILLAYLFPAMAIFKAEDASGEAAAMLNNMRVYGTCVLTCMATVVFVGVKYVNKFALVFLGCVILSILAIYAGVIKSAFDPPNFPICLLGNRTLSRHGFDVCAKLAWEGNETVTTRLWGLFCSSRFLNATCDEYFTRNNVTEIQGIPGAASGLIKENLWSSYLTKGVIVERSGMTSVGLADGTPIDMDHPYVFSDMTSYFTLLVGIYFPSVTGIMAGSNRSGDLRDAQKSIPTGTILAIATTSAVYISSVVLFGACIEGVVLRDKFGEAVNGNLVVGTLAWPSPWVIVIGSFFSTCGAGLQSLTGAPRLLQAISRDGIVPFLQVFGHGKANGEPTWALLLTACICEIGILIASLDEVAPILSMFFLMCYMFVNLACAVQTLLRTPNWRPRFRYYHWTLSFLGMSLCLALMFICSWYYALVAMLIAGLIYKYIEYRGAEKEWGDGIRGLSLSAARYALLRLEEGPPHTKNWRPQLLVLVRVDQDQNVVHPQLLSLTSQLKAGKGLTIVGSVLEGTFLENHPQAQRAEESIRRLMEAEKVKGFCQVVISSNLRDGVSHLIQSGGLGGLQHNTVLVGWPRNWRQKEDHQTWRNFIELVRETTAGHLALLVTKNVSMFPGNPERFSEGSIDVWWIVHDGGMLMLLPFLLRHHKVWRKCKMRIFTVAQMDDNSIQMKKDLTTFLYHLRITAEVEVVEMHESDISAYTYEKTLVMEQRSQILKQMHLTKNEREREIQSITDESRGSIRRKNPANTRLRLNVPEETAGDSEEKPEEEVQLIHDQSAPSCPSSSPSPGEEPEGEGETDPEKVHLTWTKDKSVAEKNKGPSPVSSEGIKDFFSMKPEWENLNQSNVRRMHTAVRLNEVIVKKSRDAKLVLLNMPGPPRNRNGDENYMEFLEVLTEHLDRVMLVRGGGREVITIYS
STAT3 blocker – reduces IL-6 driven STAT3 reporter signal; U3A cells, IL-6 STAT3-luciferase reporter, luminescence; host cell line lacks STAT1; inhibition, % at 5.5 µM; actives 0.89% (n = 190,000); AID 862;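 active = inhibition above the mean inhibition across all screened compounds plus 3 SD, cut at about 44% in these data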;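 also: 0% = DMSO only wells and 100% = 100 µM nifuroxazide control wells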
STAT1 act – increases IFN-gamma driven STAT1 reporter signal; NIH 3T3 STAT1-luciferase reporter, luminescence; 100% = IFN-gamma alone, no compound; activation (% of control), % at 5.5 µM; actives 2.6% (n = 200,000); AID 932;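 active = activation above the screen-wide mean activation plus 3 SD, cut at about 130% in these data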;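 also: raw ratio to IFN-gamma control signal so 100% means no change and 0% no light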
* marks the source's active call; other numbers are inactive results.

How did Cc1cccc2c(=O)c(C(=O)NCc3cccs3)c[nH]c12 do in these assays?
STAT3 activator: 100.8; STAT1 inh: -34.9; HSV replic up: inactive; Cl transport mod: 0.237; STAT3 blocker: 2.8; STAT1 act: 135.5*

What do the screens show for `O=C(CCc1ccccc1)NNC(=S)NC(=O)c1ccc(Cl)cc1`?
STAT3 activator: 98.8; STAT1 inh: 3.1; HSV replic up: inactive; Cl transport mod: 68.3*; STAT3 blocker: 7.3; STAT1 act: 97.2

What do the screens show for `Fc1cccc(/C=N/NC(=S)Nc2ccccc2Cl)c1`?
STAT3 activator: 98.9; STAT1 inh: -34.8; HSV replic up: inactive; Cl transport mod: 40.7*; STAT3 blocker: 2.2; STAT1 act: 131.1*

How did COc1ccc(OC)c(S(=O)(=O)N2CCN(C34CC5CC(CC(C5)C3)C4)CC2)c1 do in these assays?
STAT3 activator: 105.1; STAT1 inh: -5.8; HSV replic up: inactive; Cl transport mod: 0.255; STAT3 blocker: -3.2; STAT1 act: 105.3

What do the screens show for `Cc1ccc(-c2csc(NC(=O)c3ccno3)n2)cc1`?
STAT3 activator: 98.5; STAT1 inh: -34.3; HSV replic up: inactive; Cl transport mod: -0.482; STAT3 blocker: 1.7; STAT1 act: 131.1*

How did O=C(NCCCCc1ccccc1)C1CC(c2ccc(C(F)(F)F)cc2)=NO1 (stereo unspecified) do in these assays?
HSV replic up: inactive; Cl transport mod: -0.356

How did O=c1[nH]c(/C=C/c2ccc(OC(F)F)cc2)nc2c1cnn2-c1ccccc1 do in these assays?
STAT3 activator: 91.4; STAT1 inh: -6.9; HSV replic up: inactive; Cl transport mod: -0.0059; STAT3 blocker: 17.4; STAT1 act: 105.0

What do the screens show for `Cc1ccc2cc(C#N)c(NCCNC(=S)NCCCN(C)C)nc2c1C`?
STAT3 activator: 100.3; STAT1 inh: 4.2; HSV replic up: inactive; Cl transport mod: -0.776; STAT3 blocker: 6.7; STAT1 act: 95.3

Results for COc1ccc(NC(=S)Nc2cc(C)ccn2)c(OC)c1 ?
STAT3 activator: 141.3*; STAT1 inh: -49.5; HSV replic up: inactive; Cl transport mod: 0.789; STAT3 blocker: -43.9; STAT1 act: 144.6*

How did O=C(N/N=C/c1ccc(O)c(O)c1)c1ccc(CSc2cccc3cccnc23)cc1 do in these assays?
STAT3 activator: 97.6; STAT1 inh: 1.7; HSV replic up: inactive; Cl transport mod: -0.241; STAT3 blocker: 4.5; STAT1 act: 98.5

What do the screens show for `O=C(Nc1ccccc1)N1CC=C(c2ccc(F)cc2)CC1`?
STAT3 activator: 88.4; STAT1 inh: -49.6; HSV replic up: inactive; Cl transport mod: -0.103; STAT3 blocker: 17.4; STAT1 act: 142.4*

How did NS(=O)(=O)c1ccc(NC(=O)COC(=O)c2ccc(Cl)cc2[N+](=O)[O-])cc1 do in these assays?
HSV replic up: inactive; Cl transport mod: 0.997

What do the screens show for `CC1=CSC2=NC(=O)/C(=C\c3cccn3-c3ccccc3)C(=N)N12`?
STAT3 activator: 89.3; STAT1 inh: 3.5; HSV replic up: inactive; Cl transport mod: 0.683; STAT3 blocker: 10.7; STAT1 act: 96.9

What do the screens show for `CCc1ccc(NC(=O)c2noc3c2CCC3)cc1`?
STAT3 activator: 108.0; STAT1 inh: -4.6; HSV replic up: inactive; STAT3 blocker: -2.0; STAT1 act: 104.3

What do the screens show for `Clc1ccc(-c2ccn[nH]2)cc1`?
STAT3 activator: 107.2; STAT1 inh: -26.9; HSV replic up: inactive; Cl transport mod: 1.41; STAT3 blocker: -3.6; STAT1 act: 121.6

What do the screens show for `NC(=O)CSCc1nc2ccccc2s1`?
STAT3 activator: 135.1*; STAT1 inh: -0.8; HSV replic up: inactive; Cl transport mod: 0.0271; STAT3 blocker: -41.9; STAT1 act: 100.8

Results for C/C(=N\OCc1ccccc1)c1c(O)cc(C(C)C)n(-c2ccccc2)c1=O ?
STAT3 activator: 96.6; STAT1 inh: 5.3; HSV replic up: inactive; Cl transport mod: -0.264; STAT3 blocker: 4.2; STAT1 act: 95.4

Results for COc1cc(C(=O)Nc2ccc(N(C)C)cc2)c([N+](=O)[O-])cc1OC ?
STAT3 activator: 100.4; STAT1 inh: -49.3; HSV replic up: inactive; Cl transport mod: -1.21; STAT3 blocker: 5.6; STAT1 act: 145.8*

How did CCN1/C(=C/c2cc[n+](CCCS(=O)(=O)[O-])c3ccccc23)Sc2ccccc21 do in these assays?
STAT3 activator: 99.0; STAT1 inh: 1.5; HSV replic up: inconclusive; Cl transport mod: -0.0494; STAT3 blocker: 3.6; STAT1 act: 98.0

Assay outcomes: PubChem, several laboratories
